Measurements reported in PMC9426400 (Hepatology Communications, 2022).
Where two headings read alike, the source gives them in different places.

Legend:
Huh7 cells = assay: FAO assay in Huh7 cells; type: cell-based, human; details: for Stimulation of FAO: at the concentrations tested; for EC50: Homo sapiens; for FAO induction (times): 14C-OA, monotherapy
[1] = tested on: FFD-fed dyslipidemic Sprague Dawley rats; assay: Dyslipidemic rat model; type: in vivo; details: for Dose inducing PPAR target genes in eWAT: epidydimal white adipose tissue; for Dose in ACCi combination with significantly reduced hepatic Apoc3 expression: relative to both vehicle and ACCi alone
How it was run: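 Sprague Dawley rats fed FFD plus 4.03% sugar water (2.3% fructose, 1.7% glucose) for 28 days, across three studies. PPAR or THRβ agonists started Day 7 and ACCi Day 14. Circulating TG on Day 22 (serum Study 2, plasma Studies 3–4; n = 5–10/group). Terminal liver TG was taken fed, 8 h post-dose. Liver and eWAT gene expression measured. Nonparametric statistics, p ≤ 0.05.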

subjects with NASH = details: cited from earlier work
FAO = FAO assay validation with CPT1 inhibitor etomoxir; type: cell-based; details: read-out: EC50, block of FAO
[2] = tested on: LX2 human hepatic stellate cell line; assay: LX2 collagen assay; type: cell-based; details: LX-2, read-out: EC50, inhibition of collagen production
rat PPARδ = target: T1, rat PPARδ (Rattus norvegicus, UniProt Q62879); assay: PPAR luciferase reporter assay, rat PPARδ; type: cell-based
T1 sequence (Q62879 1-440): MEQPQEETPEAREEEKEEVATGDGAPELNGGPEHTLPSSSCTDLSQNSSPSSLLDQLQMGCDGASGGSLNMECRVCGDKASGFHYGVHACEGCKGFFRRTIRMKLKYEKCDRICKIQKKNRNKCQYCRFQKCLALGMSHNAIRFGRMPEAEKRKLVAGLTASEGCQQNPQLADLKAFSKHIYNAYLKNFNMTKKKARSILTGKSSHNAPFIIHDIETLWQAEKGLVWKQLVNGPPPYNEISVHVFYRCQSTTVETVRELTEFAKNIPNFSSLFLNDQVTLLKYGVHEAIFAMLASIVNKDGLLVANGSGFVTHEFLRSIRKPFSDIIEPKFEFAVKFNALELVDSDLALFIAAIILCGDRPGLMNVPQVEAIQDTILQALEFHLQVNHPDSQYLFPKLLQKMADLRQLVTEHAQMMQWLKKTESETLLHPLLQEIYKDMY

FFD-fed C57BL/6 mice = assay: FFD mouse model of early NASH; type: in vivo
[3] = Huh-7, read-out: FAO EC50, Huh7 cells, 14C-OA, monotherapy
[4] = Study 2, combination with ACCi 30 mg/kg, 15 mg/kg Feno, 30 mg/kg Ela

CCO[C@H](COc1ccc(C(F)(F)F)cc1)CSc1ccc(OCC(=O)O)c(C)c1 [Sela, seladelpar]
Stimulation of FAO (Huh7 cells; Huh7 cells): did not stimulate FAO
Dose inducing PPAR target genes in eWAT ([1]; dyslipidemic rats): 15 mg/kg
Dose in ACCi combination with significantly reduced hepatic Apoc3 expression [1]: 15 mg/kg
NASH resolution (share of subjects) (subjects with NASH; over 52 weeks, vs. 8% placebo): 26%

CCOC(=O)[C@@]1(CCCCCCOc2ccc(Cl)cc2)CO1 [etomoxir]
EC50 (FAO): 136 nM

CSc1ccc(C(=O)/C=C/c2cc(C)c(OC(C)(C)C(=O)O)c(C)c2)cc1 [Ela, elafibranor]
EC50 (Huh7 cells; [3]): 10300 nM
FAO induction (times) (Huh7 cells; Huh7 cells): 1.4 times
EC50 [2]: ~2000 nM
Liver TG reduction compared with vehicle [1, 4]: 76%
Dose in ACCi combination with significantly reduced hepatic Apoc3 expression [1]: ≥ 3 mg/kg

O=C(O)CCCc1cc2cc(Cl)ccc2n1S(=O)(=O)c1ccc2ncsc2c1 [Lani, lanifibranor]
Activation of rat PPARδ (rat PPARδ): did not activate rat PPARδ
Stimulation of FAO (Huh7 cells; Huh7 cells): did not stimulate FAO
NASH resolution (share of subjects) (subjects with NASH; over 24 weeks, vs. 19% placebo): 45%
Fibrosis regression (share of subjects) (subjects with NASH; over 24 weeks, vs. 24% placebo): 42%

CCc1ccc(CCOc2ccc(CC3SC(=O)NC3=O)cc2)nc1 (centres unmarked) [pioglitazone]
NASH resolution (share of subjects) (subjects with NASH; vs. 21% placebo): 47%

CC(C)OC(=O)C(C)(C)Oc1ccc(C(=O)c2ccc(Cl)cc2)cc1 [Feno, fenofibrate]
Liver total cholesterol content reduction (FFD-fed C57BL/6 mice; Feno^high (150 mg/kg) monotherapy): 57%
Liver total cholesterol content reduction (FFD-fed C57BL/6 mice; Feno^low (50 mg/kg) monotherapy): 49%
Liver TG reduction compared with vehicle [1, 4]: 58%
Dose in ACCi combination with significantly reduced hepatic Apoc3 expression [1]: ≥ 5 mg/kg

CCO[C@@H](Cc1ccc(OCCn2c(C)ccc2-c2ccc(SC)cc2)cc1)C(=O)O [Saro, saroglitazar]
EC50 (Huh7 cells; [3]): 51500 nM
FAO induction (times) (Huh7 cells; Huh7 cells): 3.6 times
Dose inducing PPAR target genes in eWAT ([1]; dyslipidemic rats): 3 mg/kg
Dose in ACCi combination with significantly reduced hepatic Apoc3 expression [1]: ≥ 0.3 mg/kg

CC(C)c1cc(Oc2c(Cl)cc(-n3nc(C#N)c(=O)[nH]c3=O)cc2Cl)n[nH]c1=O [Res, Resmetirom]
EC50 (Huh7 cells; [3]): 46000 nM
FAO induction (times) (Huh7 cells; Huh7 cells): 1.6 times
Liver TG reduction compared with vehicle ([1]; Study 4, 1 mg/kg Res in combination with ACCi 30 mg/kg): 83%
Liver TG reduction compared with vehicle ([1]; Study 4, 3 mg/kg Res in combination with ACCi 30 mg/kg): 88%
Liver TG in combination with ACCi relative to ACCi alone ([1]; dyslipidemic rats, combined with ACCi 30 mg/kg): lowered liver TG relative to ACCi alone
Circulating TG reduction vs. vehicle ([1]; dyslipidemic rats, monotherapy, 3 mg/kg, after 1 week): 50%
Dose in ACCi combination with significantly reduced hepatic Apoc3 expression [1]: 3 mg/kg
NASH resolution (share of subjects) (subjects with NASH; vs. 6.5% placebo): 27.4%

COc1ccccc1[C@H](Cn1c(=O)n(C(C)(C)C(=O)O)c(=O)c2c(C)c(-c3ncco3)sc21)OC1CCOCC1 [FIR, Firsocostat]
EC50 (Huh7 cells; Huh-7, read-out: FAO EC50, Huh7 cells, 14C-OA tracer): 32.7 nM
EC50 (Huh7 cells; Huh-7, read-out: FAO EC50, Huh7 cells, 14C-PA tracer): 16.6 nM
Reduction in relative liver TG (subjects with NASH; subjects with NASH): 30%

CC(C)(Oc1ccc(C(=O)c2ccc(Cl)cc2)cc1)C(=O)O [Fenofibric acid]
Activity in the FAO assay (Huh7 cells; Huh7 cells, up to a concentration of 100 μM): not active
